From ChEMBL document CHEMBL1154198, “Chemical genetics of Plasmodium falciparum” (Nature, 2010)

What was measured:
Plasmodium falciparum [1] = assay: ST_JUDE: Plasmodium falciparum 3D7 EC50 (uM) as measured by SYBR green dye; type: functional, organism-based
Plasmodium falciparum [2] = assay: ST_JUDE: Plasmodium falciparum K1 EC50 (uM) as measured by SYBR green dye; type: functional, organism-based
Plasmodium falciparum [3] = assay: ST_JUDE: Cytotoxicity against Plasmodium falciparum 3D7; type: functional, organism-based
Outline: (§1)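 Asexual P. falciparum grown in human erythrocytes, exposed to compounds for 72 h, and growth read as the DNA quantity in treated versus control cultures. Dose-response run at 12 concentrations from 10 μM to 5 nM.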

Plasmodium falciparum [4] = assay: ST_JUDE: Cytotoxicity against Plasmodium falciparum K1; type: functional, organism-based; outline: as §1
Plasmodium falciparum [5] = assay: ST_JUDE: Cytotoxicity against Plasmodium falciparum V1/S; type: functional, organism-based
Toxoplasma gondii = assay: ST_JUDE: Growth inhibition of to Toxoplasma gondii, in human U-2OS cells, as measured by luciferase.; type: functional, organism-based; settings: RH, U2OS
Outline: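 T. gondii parasites engineered to express luciferase; drug sensitivity read by luminescence.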

Trypanosoma brucei = assay: ST_JUDE: Cytotoxicity using luciferase to measure ATP as an indicator of the viability of Trypanosoma brucei; type: functional, organism-based
Leishmania major = assay: ST_JUDE: Cytotoxicity using Alamar Blue to measure viability of Leishmania major; type: functional, organism-based
Outline: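 L. major promastigotes; drug susceptibility read with Alamar Blue.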

[6] = ST_JUDE: Cytotoxicity using luciferase to measure ATP as an indicator of the viability of human foreskin fibroblast cells (BJ); type: toxicity, cell-based
[7] = ST_JUDE: Cytotoxicity using luciferase to measure ATP as an indicator of the viability of human epithelial hepatocellular carcinoma cells (HepG2); type: toxicity, cell-based
[8] = ST_JUDE: Cytotoxicity using luciferase to measure ATP as an indicator of the viability of human epithelial embryonic kidney cells (HEK293); type: toxicity, cell-based
[9] = ST_JUDE: Cytotoxicity using luciferase to measure ATP as an indicator of the viability of human Burkitt''s lymphoma lymphoblast cells (Raji); type: toxicity, cell-based
Plasmodium falciparum [10] = assay: ST_JUDE: Cytotoxicity against Plasmodium falciparum Dd2; type: functional, organism-based
Plasmodium falciparum [11] = assay: ST_JUDE: Cytotoxicity against Plasmodium falciparum W2; type: functional, organism-based
Plasmodium falciparum [12] = assay: ST_JUDE: Cytotoxicity against Plasmodium falciparum SB-A6; type: functional, organism-based
Plasmodium falciparum [13] = assay: ST_JUDE: Cytotoxicity against Plasmodium falciparum D10 transfected with yeast DHOD; type: functional, organism-based

SMILES	EC50 (Plasmodium falciparum [1]) [nM]	EC50 (Plasmodium falciparum [2]) [nM]	EC50 (Plasmodium falciparum [3]) [nM]	EC50 (Plasmodium falciparum [4]) [nM]	EC50 (Plasmodium falciparum [5]) [nM]	EC50 (Toxoplasma gondii) [nM]	EC50 (Trypanosoma brucei) [nM]	EC50 (Leishmania major) [nM]	EC50 [6] [nM]	EC50 [7] [nM]	EC50 [8] [nM]	EC50 [9] [nM]	EC50 (Plasmodium falciparum [10]) [nM]	EC50 (Plasmodium falciparum [11]) [nM]	EC50 (Plasmodium falciparum [12]) [nM]	EC50 (Plasmodium falciparum [13]) [nM]
CCO/C(O)=C1\C(C)=NC2=C(C(=O)CC(c3ccc(OC)c(OC)c3)C2)C1c1cccc(C)c1 (stereo not drawn)	1020	633	1100	950	1180	> 22300	> 39000	> 17400	> 40600	> 40600	> 40600	> 40600	2080	816	602	1360
CC(C)(C)c1cc(C2C(C#N)=C(N)OC3=C2C(=O)CCC3)cc(C(C)(C)C)c1O (stereo not drawn)	1350	427	1850	1860	1520	1340	5460	> 15500	> 36200	3030	> 36200	3040	2530	3440	2530	2390
CO/C(O)=C1\C(C)=NC2=C(C(=O)CC(c3ccc(OC)c(OC)c3)C2)C1c1ccc(F)cc1 (stereo not drawn)	122	108	236	272	409	> 25300	25200	> 19800	> 46300	> 46300	> 46300	> 46300	456	208	178	182
CCCn1c2c(c(=N)c3c1CCC3)CCCC2	2960	3020	2560	3000	7630	> 22100	> 38700	532	> 40300	> 40300	> 40300	> 40300	1970	> 10400	3610	> 10400
Cc1ccc2c(c1)N(C)/C(=C/c1sc3ccccc3[n+]1CCO)S2	1580	440	320	420	546	> 10600	6040	> 8280	> 19300	> 19300	> 19300	2100	341	432	514	362
CCOC(=O)C1=C(C)N=c2s/c(=C\c3cc(Cl)ccc3O)c(=O)n2C1c1ccc(N(C)C)cc1 (stereo not drawn)	> 15000	1000	> 4680	446	235	> 9980	6200	> 7800	> 18200	> 18200	> 18200	> 18200	1820	> 4680	2690	> 4680
CCCCOc1ccc(N(C(C)=O)C2=C(N3CCOCC3)C(=O)c3ccccc3C2=O)cc1	98.9	95.6	70.8	66	36.4	> 17100	4010	> 13400	> 31200	3890	10900	3820	488	930	28.9	21.2
CC(=O)N(C1=C(N(C)C)C(=O)c2ccccc2C1=O)c1ccc(F)cc1	68.5	144	12.1	15.2	11.9	630	571	> 13700	3830	712	7540	284	12.5	77.3	29.7	17.6
COc1ccc(O)c(CN2CCN(c3cc(C)ccc3C)CC2)c1	1370	488	2200	992	660	> 19400	> 34000	> 15200	> 35500	> 35500	> 35500	> 35500	741	566	1290	1230
CC(C)(C)c1cc(/N=N/C(=O)c2ccncc2)cc(C(C)(C)C)c1O	545	496	602	480	508	2300	1010	> 12200	> 28400	> 28400	971	682	1010	1110	462	478
CN(C)c1cc[n+](CC(=O)c2ccc(Br)cc2)cc1	1090	1500	1610	2610	> 7920	> 16900	> 29600	> 13200	> 30800	> 30800	> 30800	> 30800	1030	> 7920	> 7920	4300
CCc1ccccc1NC(=O)C1c2ccccc2C(=O)N(CC(C)C)C1c1cccs1 (stereo not drawn)	511	526	938	1080	1150	> 23600	12900	> 18400	> 43000	> 43000	> 43000	> 43000	1210	679	1010	1080
COc1ccc(C2CC(=O)C3=C(C2)NC(=O)CC3c2ccc(OC)c(OC)c2)cc1 (stereo not drawn)	919	1320	1240	1510	> 11700	> 24900	> 43500	> 19400	> 45400	> 45400	> 45400	> 45400	1310	2210	2320	1640
